Data on eleven compounds can be found in ChEMBL document CHEMBL1125793 (J Med Chem, 1991).

Experiment [1] deals with T1, Angiotensin II receptor (Rattus norvegicus) (UniProt P29089+P25095+P35351). The experiment can be described thus: Inhibitory activity against Angiotensin II receptor, from rat adrenal gland at a concentration of 10 uM. The experiment is classed as tissue-based. An outline of the steps:
(§1)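 Displacement of 125I-Ang II ([…]) from rat adrenal membrane fraction, with test agent at a single 10 μM. Buffer was Tris-HCl, NaCl, 5 mM DTT and BSA; incubation 30 min at 22–25 °C in duplicate.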

Experiment [2] has as its target T1, Angiotensin II receptor (Rattus norvegicus). Nature of the experiment: Inhibitory activity against angiotensin II receptor at a concentration of 10 uM in rat. An outline of the steps:
as §1

Experiment [3] has as its target T2, Angiotensin II receptor (Rattus norvegicus, UniProt P29089+P25095+P35351).
T2 sequence (P29089 whole entry): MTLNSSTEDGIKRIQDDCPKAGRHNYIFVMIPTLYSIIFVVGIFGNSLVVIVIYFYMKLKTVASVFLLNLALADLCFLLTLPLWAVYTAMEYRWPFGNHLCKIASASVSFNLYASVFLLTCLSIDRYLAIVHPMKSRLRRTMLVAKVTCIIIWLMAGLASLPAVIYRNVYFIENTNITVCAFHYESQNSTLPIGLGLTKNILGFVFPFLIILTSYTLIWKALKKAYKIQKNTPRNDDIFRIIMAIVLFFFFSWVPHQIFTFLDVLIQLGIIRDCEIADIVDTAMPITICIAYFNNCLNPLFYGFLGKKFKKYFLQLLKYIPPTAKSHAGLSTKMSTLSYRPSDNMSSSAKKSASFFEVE
T2 sequence (P25095 whole entry): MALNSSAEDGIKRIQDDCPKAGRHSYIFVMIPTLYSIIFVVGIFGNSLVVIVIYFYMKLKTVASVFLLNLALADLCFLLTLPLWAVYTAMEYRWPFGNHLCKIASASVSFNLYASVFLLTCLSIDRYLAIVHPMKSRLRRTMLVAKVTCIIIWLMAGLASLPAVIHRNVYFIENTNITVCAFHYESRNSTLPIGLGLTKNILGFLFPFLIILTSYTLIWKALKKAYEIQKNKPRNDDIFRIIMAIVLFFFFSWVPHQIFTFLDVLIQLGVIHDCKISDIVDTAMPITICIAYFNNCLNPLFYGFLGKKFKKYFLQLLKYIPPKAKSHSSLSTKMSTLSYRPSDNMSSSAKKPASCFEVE
T2 sequence (P35351 whole entry): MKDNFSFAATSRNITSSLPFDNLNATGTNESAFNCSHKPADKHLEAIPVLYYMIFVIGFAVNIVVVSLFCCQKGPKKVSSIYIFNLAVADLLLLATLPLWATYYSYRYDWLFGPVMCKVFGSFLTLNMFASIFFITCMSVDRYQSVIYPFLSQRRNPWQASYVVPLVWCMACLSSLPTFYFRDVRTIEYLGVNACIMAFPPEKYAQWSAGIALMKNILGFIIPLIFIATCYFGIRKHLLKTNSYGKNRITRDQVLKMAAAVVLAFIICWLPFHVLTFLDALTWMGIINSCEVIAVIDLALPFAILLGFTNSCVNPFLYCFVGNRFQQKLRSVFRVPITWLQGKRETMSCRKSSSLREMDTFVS
Nature of the experiment: Binding affinity against Angiotensin II receptor, from rat adrenal gland. In kind it is tissue-based.

In experiment [4] the target is T2, Angiotensin II receptor. Nature of the experiment: Binding affinity for rat brain Angiotensin II receptor.

As usually defined, the inhibition is the percentage by which the read-out fell short of the control. Low values mean a response near the control, high ones a response far below the control. One may read the IC50 as the point on the concentration scale where inhibition reaches its midpoint. Read a high IC50 as weaker potency in that assay.

In experiment [1], `NC(=O)C1Cc2c(ncn2Cc2ccccc2)CN1C(=O)Nc1ccccc1` (configuration not stated) yielded an inhibition of 14%. The compound `COc1ccc(Cn2cnc3c2C[C@@H](C(=O)O)N(C(=O)C2c4ccccc4-c4ccccc42)C3)cc1C` registered an inhibition in experiment [2] of 27%. With `O=C(O)C1Cc2c(ncn2Cc2ccccc2)CN1C(=O)c1ccccc1` (configuration not stated), the inhibition in experiment [1] was 12%. On to `O=C(O)C1Cc2c(ncn2Cc2ccccc2)CN1C(=O)C1c2ccccc2-c2ccccc21` (configuration not stated), for which the values for the 50% inhibitory concentration (IC50) at Angiotensin II receptor [3] and on Angiotensin II receptor [4] were 8 µM and 19 µM, respectively. `CC(=O)N1Cc2ncn(Cc3ccccc3)c2CC1C(=O)O` (configuration not stated) gave an inhibition in experiment [1] of 4%. Turning to `O=C(O)[C@@H]1Cc2c(ncn2CCC23CC4CC(CC(C4)C2)C3)CN1C(=O)C(c1ccccc1)c1ccccc1`, the results for the IC50 at Angiotensin II receptor [3] and on Angiotensin II receptor [4] were 0.13 µM and 0.17 µM, respectively.

`O=C(O)C1Cc2ncn(Cc3ccccc3)c2CN1C(=O)Nc1ccccc1` (configuration not stated) returned an inhibition in experiment [1] of 24%. Regarding `Cc1cc(Cn2cnc3c2C[C@@H](C(=O)O)N(C(=O)C(c2ccccc2)c2ccccc2)C3)ccc1N(C)C`, the 50% inhibitory concentration (IC50) turned out to be 0.034 µM at Angiotensin II receptor [3] and 0.21 µM at Angiotensin II receptor [4]. Turning to `O=C(O)[C@@H]1Cc2c(ncn2Cc2ccc(C(F)(F)F)cc2)CN1C(=O)C(c1ccccc1)c1ccccc1`, the 50% inhibitory concentration (IC50) worked out at 0.19 µM on Angiotensin II receptor [3] and 0.8 µM at Angiotensin II receptor [4].

For `O=C(O)[C@@H]1Cc2c(ncn2CCCc2ccccc2)CN1C(=O)C(c1ccccc1)c1ccccc1`, the IC50 was 0.7 µM at Angiotensin II receptor [3] and 0.4 µM at Angiotensin II receptor [4]. For `O=C(O)C1Cc2c(ncn2Cc2ccccc2)CN1C(=O)C(c1ccccc1)c1ccccc1` (stereo in doubt; 18a) the same measures were 0.44 µM and 3.8 µM.
